Experimental data from ChEMBL document CHEMBL1123757, “Selective thromboxane synthetase inhibitors and antihypertensive agents. New derivatives of 4-hydrazino-5H-pyridazino[4,5-b]indole, 4-hydrazinopyridazino[4,5-a]indole, and related compounds” (J Med Chem, 1987).

How the values were obtained:
[1] = tested on: Rattus norvegicus; assay: Antihypertensive activity in spontaneously hypertensive rats (SHR) measured by percentage fall in cardiac rhythm (CR) at 5 mg/kg administered intraperitoneally at 24 h;No significance; type: functional, organism-based; design: dose 5 mg/kg; conditions: Heart
In short: (§1)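 Conscious SHR (Okamoto strain), 8 weeks old, male and female, 300–350 g, systolic BP ≥190 mmHg, CR 400–650 beats/min. Given ip or po at 2.5 mL/kg in normal saline or saline with 0.2% (carboxymethyl)cellulose and 1.0% Tween 80. Tail AP and CR recorded by mechanical transduction at 1, 3, 5 and 24 h, five animals per dose. Effect expressed as % fall versus control.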

[2] = tested on: Rattus norvegicus; assay: Antihypertensive activity in spontaneously hypertensive rats (SHR) measured by percentage fall in arterial pressure (AP) at 25 mg/kg administered intraperitoneally at 24 h; No significance; type: functional, organism-based; design: dose 25 mg/kg; conditions: Artery
In short: (§2)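 Unanesthetized Okamoto-strain SHR, male and female, 8 weeks old, 300–350 g, systolic pressure ≥190 mmHg, heart rate 400–650 beats/min; five animals per dose. Given ip at 2.5 mL/kg, dissolved or suspended in normal saline or saline with 0.2% (carboxymethyl)cellulose and 1.0% Tween 80. Tail AP and CR recorded by mechanical transduction at set times; reported as percentage fall from control.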

[3] = tested on: Rattus norvegicus; assay: Antihypertensive activity in spontaneously hypertensive rats (SHR) measured by percentage fall in arterial pressure (AP) at 1 mg/kg administered intraperitoneally at 3 h;No significance; type: functional, organism-based; design: dose 1 mg/kg; conditions: Artery; in short: as §2
[4] = species: Homo sapiens; assay: In vitro inhibition of platelet aggregation induced by […] (PRP incubated for 5 minutes at 37 degree C) at 10e-5 M; No significance; type: functional
[5] = tested on: Rattus norvegicus; assay: Antihypertensive activity in spontaneously hypertensive rats (SHR) measured by percentage fall in cardiac rhythm (CR) at 25 mg/kg administered perorally at 24 h;No significance; type: functional, organism-based; design: dose 25 mg/kg; conditions: Heart; in short: as §1
[6] = species: Homo sapiens; assay: In vitro inhibition of platelet aggregation induced by ADP-II (PRP incubated for 5 minutes at 37 degree C) at 10e-5 M; No significance; type: functional
In short: (§3)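 Human venous blood anticoagulated with 3.8% sodium citrate (1:9). PRP from centrifugation at 800 rpm for 10 min at room temperature. Count adjusted with PPP to […]. Compound in saline with 10% ethylene glycol is added to PRP and incubated at 37 °C before the agonist. Agonists: ADP 2×10^-5 M, AA 0.6 mM, PGH2 2.8 μM, adrenaline 0.6 μM. Born absorbance aggregometry; n = 5.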

[7] = tested on: Rattus norvegicus; assay: Antihypertensive activity in spontaneously hypertensive rats (SHR) measured by percentage fall in arterial pressure (AP) at 1 mg/kg administered intraperitoneally at 5 h;No significance; type: functional, organism-based; design: dose 1 mg/kg; conditions: Artery; in short: as §2
[8] = species: Homo sapiens; assay: In vitro inhibition of platelet aggregation induced by AA (PRP incubated for 60 minutes at 37 degree C) at 10e-5 M; No significance; type: functional; in short: as §3
[9] = species: Homo sapiens; assay: No significance in vitro inhibition of platelet aggregation induced by ADP-II (PRP incubated for 60 minutes at 37 degree C) at 10e-5 M;No significance; type: functional; in short: as §3
[10] = tested on: Rattus norvegicus; assay: Antihypertensive activity in spontaneously hypertensive rats (SHR) measured by percentage fall in cardiac rhythm (CR) at 5 mg/kg administered intraperitoneally at 5 h;No significance; type: functional, organism-based; design: dose 5 mg/kg; conditions: Heart; in short: as §1
[11] = tested on: Rattus norvegicus; assay: Antihypertensive activity in spontaneously hypertensive rats (SHR) measured by percentage fall in arterial pressure (AP) at 1 mg/kg administered intraperitoneally at 24 h;No significance; type: functional, organism-based; design: dose 1 mg/kg; conditions: Artery; in short: as §2
[12] = tested on: Rattus norvegicus; assay: Antihypertensive activity in spontaneously hypertensive rats (SHR) measured by percentage fall in cardiac rhythm (CR) at 25 mg/kg administered perorally at 5 h;No significance; type: functional, organism-based; design: dose 25 mg/kg; conditions: Heart; in short: as §1
[13] = tested on: Rattus norvegicus; assay: Percent fall in systolic blood pressure, directly measured on carotid (iv on the jugular vein) of spontaneously after 180 minutes; No significance; type: functional, organism-based; conditions: Artery
In short: (§4)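 Anesthetized (sodium pentobarbital, 70 mg/kg) male and female Okamoto SHR, 8 weeks old, 300–350 g. Given iv into the jugular vein in normal saline. Arterial pressure and cardiac rhythm are recorded directly from the carotid by polygraph at set times after dosing. Each is expressed as percent change from the pre-dose control value.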

[14] = tested on: Rattus norvegicus; assay: Percent fall in systolic blood pressure, directly measured on carotid (iv on the jugular vein) of spontaneously hypertensive rats at 1 mg/kg after 240 minutes; No significance; type: functional, organism-based; design: dose 1 mg/kg; conditions: Artery; in short: as §4
[15] = tested on: Rattus norvegicus; assay: Antihypertensive activity in spontaneously hypertensive rats (SHR) measured by percentage fall in arterial pressure (AP) at 25 mg/kg administered perorally at 24 h;No significance; type: functional, organism-based; design: dose 25 mg/kg; conditions: Artery
In short: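 Oral dosing at 2.5 mL/kg to unanesthetized male and female Okamoto-strain SHR (8 weeks old, 300–350 g, systolic pressure ≥190 mmHg, heart rate 400–650 beats/min), five per dose. Vehicle was normal saline or saline with 0.2% (carboxymethyl)cellulose and 1.0% Tween 80. AP measured on the tail by mechanical transduction at set times; expressed as percentage fall from control.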

[16] = tested on: Rattus norvegicus; assay: Antihypertensive activity in spontaneously hypertensive rats (SHR) measured by percentage fall in arterial pressure (AP) at 1 mg/kg administered intraperitoneally at 1 h;No significance; type: functional, organism-based; design: dose 1 mg/kg; conditions: Artery; in short: as §2
[17] = tested on: Rattus norvegicus; assay: Antihypertensive activity in spontaneously hypertensive rats (SHR) measured by percentage fall in arterial pressure (AP) at 25 mg/kg administered intraperitoneally at 5 h; type: functional, Artery; conditions: route intraperitoneal; in short: as §2
[18] = tested on: Rattus norvegicus; assay: Antihypertensive activity in spontaneously hypertensive rats (SHR) measured by percentage fall in cardiac rhythm (CR) at 25 mg/kg administered intraperitoneally at 3 h; type: functional, Heart; conditions: route intraperitoneal; in short: as §2
[19] = tested on: Rattus norvegicus; assay: Antihypertensive activity in spontaneously hypertensive rats (SHR) measured by percentage fall in arterial pressure (AP) at 25 mg/kg administered intraperitoneally at 3 h; type: functional, Artery; conditions: route intraperitoneal; in short: as §2
[20] = tested on: Rattus norvegicus; assay: Antihypertensive activity in spontaneously hypertensive rats (SHR) measured by percentage fall in cardiac rhythm (CR) at 25 mg/kg administered intraperitoneally at 5 h; No significance; type: functional, organism-based; design: dose 25 mg/kg; conditions: Heart; in short: as §1
[21] = tested on: Rattus norvegicus; assay: Antihypertensive activity in spontaneously hypertensive rats (SHR) measured by percentage fall in cardiac rhythm (CR) at 25 mg/kg administered intraperitoneally at 1 h; type: functional, Heart; conditions: route intraperitoneal; in short: as §2
[22] = species: Homo sapiens; assay: In vitro inhibition of platelet aggregation induced by ADP-II (PRP incubated for 60 minutes at 37 degree C) at 10e-5 M; type: functional; conditions: 1 h; in short: as §3
[23] = tested on: Rattus norvegicus; assay: Antihypertensive activity in spontaneously hypertensive rats (SHR) measured by percentage fall in arterial pressure (AP) at 25 mg/kg administered intraperitoneally at 1 h; type: functional, Artery; conditions: route intraperitoneal; in short: as §2

NNc1[nH]ncc2c3cc(OCc4ccccc4)ccc3nc1-2
inactive: Decrease in CR [1] No significant values | Decrease in AP [2] No significant values | Decrease in AP [3] No significant values | inhibition [4] No significant values | Decrease in CR [5] No significant values | inhibition [6] No significant values | Decrease in AP [7] No significant values | inhibition [8] No significant values | inhibition [9] No significant values | Decrease in CR [10] No significant values | Decrease in AP [11] No significant values | Decrease in CR [12] No significant values

NNc1[nH]ncc2c3cc(O)ccc3nc1-2
inactive: Decrease in blood pressure [13] No significant values | Decrease in CR [5] No significant values | Decrease in AP [7] No significant values | Decrease in blood pressure [14] No significant values | Decrease in AP [15] No significant values | Decrease in AP [16] No significant values

COc1ccc2[nH]c3c(O)nncc3c2c1
100%: inhibition at 10 µM [22]
5%: Decrease in AP [17] | Decrease in CR [18]
inactive: inhibition [20] No significant values | inhibition [4] No significant values | inhibition [6] No significant values | inhibition [8] No significant values
7%: Decrease in CR [21]
10%: Decrease in AP [19] | Decrease in AP [23]
